Assay outcomes deposited in PubChem BioAssay by several laboratories.
GSK3beta inhib = human GSK3beta kinase inhibition; P49841; GST-GSK3beta kinase, ADP-Glo luminescence, 60 min; active compounds read low; activity score (negative = inhibition), % at 10 µM; actives 0.038% (n = 300,000); AID 2097;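 active means more than half of replicate wells score below -50%, meaning over 50% inhibition versus plate controls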
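Test system: GST-tagged human GSK3beta kinase, cell-free; evaluation: activity score scaled between in-plate DMSO and GW8510 controls; measured by: ADP-Glo luminescence; incubation: 60 min reaction, RT; benchmarks: DMSO and 20 µM GW8510; reagent: peptide substrate plus 25 µM ATP (final); medium: Tris/MgCl2 kinase buffer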
MEKK2mut PB1 HTS = signal of MEK5 binding to mutant human MEKK2 PB1 domain; bead flow cytometry, Alexa488-MEK5 binding to MEKK2 mutant; percent response, % at 10 µM; actives 0.35% (n = 290,000); in the data active means percent response above about 24%, passing the limit was not always enough
STK33 inh = blocks human STK33 kinase activity. purified STK33, MBP phosphorylation, ADP-Glo luminescence. inhibition, % at 10 µM. actives 0.073% (n = 320,000). AID 2661;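 active means inhibition at or above 25%, using the most active replicate where run in duplicate; inactive means inhibition below 25%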
MEKK3 PB1 HTS = modulators (inhibitors or enhancers) of MEK5 binding to human MEKK3 PB1 domain; Q99759; bead-based flow cytometry, Alexa488-MEK5 binding to MEKK3; actives lie on both sides; 0 = blocked by unlabeled MEK5, 100 = vehicle; actives 1.4% (n = 290,000); binding response (% of control), % at 10 µM;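 active means binding response more than 3 SD above or below the average of its plate-row segment, actives on both sides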;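 further: Alexa488 bead fluorescence after subtracting the streptavidin-only scavenger bead signal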
Target sequence (Q99759 whole entry, looked up, the tested form may be a part): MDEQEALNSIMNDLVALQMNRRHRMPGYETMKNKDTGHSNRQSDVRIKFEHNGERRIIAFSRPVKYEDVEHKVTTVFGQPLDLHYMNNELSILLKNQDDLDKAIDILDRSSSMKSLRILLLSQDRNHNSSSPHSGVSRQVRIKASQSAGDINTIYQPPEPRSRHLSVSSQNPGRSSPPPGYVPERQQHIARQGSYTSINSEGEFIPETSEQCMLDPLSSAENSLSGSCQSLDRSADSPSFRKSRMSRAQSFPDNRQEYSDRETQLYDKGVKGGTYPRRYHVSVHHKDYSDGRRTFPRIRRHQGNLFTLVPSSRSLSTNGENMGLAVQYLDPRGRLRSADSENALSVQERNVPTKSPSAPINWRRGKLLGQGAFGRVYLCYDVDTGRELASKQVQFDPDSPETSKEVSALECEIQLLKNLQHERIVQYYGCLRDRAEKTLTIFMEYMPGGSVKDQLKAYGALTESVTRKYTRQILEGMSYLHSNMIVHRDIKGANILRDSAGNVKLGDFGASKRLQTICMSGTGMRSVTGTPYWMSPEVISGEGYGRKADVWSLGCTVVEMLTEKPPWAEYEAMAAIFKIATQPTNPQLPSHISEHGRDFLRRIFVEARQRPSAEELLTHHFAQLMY
GSK3A inh = blocks human GSK-3 alpha kinase; P49840; ADP-Glo luminescence, 60 min; inhibition, % at 10 µM; actives 0.1% (n = 320,000); AID 2650;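 active means more than half of replicates show inhibition above 20%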;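 further: GST-tagged GSK-3 alpha with peptide substrate and 25 µM ATP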
MEKK2wt PB1 HTS = raises or lowers MEK5 binding to wildtype human MEKK2 PB1 domain; actives 1.1% (n = 290,000); bead flow cytometry, Alexa488-MEK5 binding to MEKK2 WT; actives lie on both sides; binding response (% of control), % at 10 µM; Q9Y2U5; AID 1531; in the data active means binding response below about 67% or above about 130%
MEKK2wt confirm = raises or lowers MEK5 binding to wildtype human MEKK2, retest. AID 1892. shares compounds with MEKK3 PB1 HTS. bead flow cytometry, Alexa488-MEK5 binding to MEKK2 WT; actives lie on both sides. actives 2.4% (n = 5,900). binding response (% of control), % at 10 µM; in the data active means binding response below about 16% or above about 210%; inactive means in between
MEKK2mut confirm = signal of MEK5 binding to mutant human MEKK2, retest; bead flow cytometry, Alexa488-MEK5 binding to MEKK2 mutant; AID 1893; shares compounds with MEKK3 PB1 HTS; percent response, % at 10 µM; actives 2% (n = 5,900); in the data active means percent response mostly above about 71%, no sharp cut-off; inactive means mostly below about 38%;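 further: higher means compound restores mutant binding toward wildtype level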
MEKK3-MEK5 inh = confirmation of inhibitors of MEK5 binding to human MEKK3 | shares compounds with MEKK3 PB1 HTS | binding response (% of control), % at 10 µM | actives 1.8% (n = 5,900) | bead flow cytometry, Alexa488-MEK5 binding to MEKK3; active compounds read low;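 active means binding response below 72% of control, or above a set upper limit, though filed actives all read lower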;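 further: lower values mean stronger disruption of MEK5 binding to MEKK3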
Numbers stand for hits; – = inactive; · = not tested or not shown; [ ] = remark or other dose. Shown are actives, neighbours in structure and some others; about 2.1% of the full set was active somewhere.

SMILES | GSK3beta inhib | MEKK2mut PB1 HTS | STK33 inh | MEKK3 PB1 HTS | GSK3A inh | MEKK2wt PB1 HTS | MEKK2wt confirm | MEKK2mut confirm | MEKK3-MEK5 inh
CCc1cc(C(=O)N2CCN(S(=O)(=O)c3ccc(Cl)cc3)CC2)sc1C | · | · | – | · | – | · | · | · | ·
Cc1ccc(OC(=O)c2sc3ncn(C)c(=O)c3c2C)cc1 | – | – | – | – | – | – | · | · | ·
COc1ccc(Cl)cc1NC(=O)CNc1ccccc1CN(C)C1CCCCC1 | – | – | – | – | – | 154 | – | – | –
COc1ccc(OC)c(C2C(C(=O)c3ccc(C)o3)=C(O)C(=O)N2CCN2CCOCC2)c1 (stereo not given) | – | – | – | – | – | – | · | · | ·
COc1cc(/C=c2\sc3nc(=O)c(-c4ccccc4)nn3c2=O)ccc1OCCC(C)C | · | – | – | 140 | – | – | – | – | –
CCCOc1ccc(C2C(C(=O)c3ccc(C)o3)=C(O)C(=O)N2CCN2CCOCC2)cc1OC (stereo not given) | – | – | – | 0.0[inhibitor] | – | 0.0[inhibitor] | – | – | –
Cc1ccc(CNc2ccc3nnc(-c4ccccc4)n3n2)cc1 | – | – | – | – | – | – | · | · | ·
c1ccc(CN2CCN(CCCNc3ccc4nnc(-c5ccccc5)n4n3)CC2)cc1 | – | 24.0 | – | – | – | – | – | – | –
CN(C(=O)CCl)C1CCCc2ccccc21 (stereo not given) | · | – | · | – | · | – | · | · | ·
Cc1nnc(NC(=O)c2sc3nc(-c4cccs4)cc(C(F)(F)F)c3c2N)s1 | – | – | – | – | – | – | · | · | ·
O=c1cc(CO)oc(CN2CCN(Cc3ccccc3)CC2)c1O | – | – | – | – | – | 135 | – | – | –
COc1ccccc1CNc1nc(-c2cc(C)n(C)c2C)cs1 | · | – | · | – | · | -7.0[inhibitor] | – | – | –
CN(C)S(=O)(=O)c1ccc(NC(=O)C2COc3ccccc3O2)cc1 (stereo not given) | – | – | – | – | – | – | · | · | ·
CCN(CC)S(=O)(=O)c1cccc(-c2nnc(SCC(=O)N3CCC(C(=O)O)CC3)n2N)c1 | – | · | – | · | – | · | · | · | ·
Cc1nnc(C)n1N | – | – | – | – | – | -3.0[inhibitor] | – | – | –
CCOP(=O)(OCC)C(Nc1ccccn1)c1ccccc1 (stereo not given) | – | – | – | 135 | – | – | – | – | –
Cc1cc(=O)oc(C)c1C(=O)OCC(=O)c1ccc(Cl)c(Cl)c1 | – | – | – | – | – | – | · | · | ·
COc1ccc(CSc2ncn[nH]2)cc1[N+](=O)[O-] | – | – | – | – | – | – | · | · | ·
O=C(N/N=C/c1c[nH]c2ccccc12)c1cc(-c2ccc3ccccc3c2)n[nH]1 | – | – | – | – | – | 138.0 | – | – | –
Cc1c(NC(=O)c2nn3c(c2Br)NC(c2ccccc2)CC3C(F)(F)F)c(=O)n(-c2ccccc2)n1C (stereo not given) | – | – | – | – | – | – | · | · | ·
CC1=C(CCN2CCN(C(C)C)C(CCO)C2)C(C)(C)CCC1 (stereo not given) | – | – | – | – | – | – | · | · | ·
C=CCOc1ccc(/C=N/N2C(=O)C(CC(=O)Nc3ccc(F)cc3F)SC2=NC)cc1 (stereo not given) | – | – | – | 128 | – | – | – | – | –
CC(=O)N1CCN(c2ccccc2NC(=O)c2ccc(-c3cccc([N+](=O)[O-])c3)o2)CC1 | – | – | – | – | – | – | · | · | ·
S=c1[nH]nc(-c2ccc(Cl)cc2)n1-c1cccnc1 | – | – | – | – | – | – | · | · | ·
Cc1ccc(Cn2c(=N)n(CC(O)COc3ccccc3)c3ccccc32)cc1 (stereo not given) | – | – | – | – | – | 134 | – | – | –
SMILES | GSK3beta inhib | MEKK2mut PB1 HTS | STK33 inh | MEKK3 PB1 HTS | GSK3A inh | MEKK2wt PB1 HTS | MEKK2wt confirm | MEKK2mut confirm | MEKK3-MEK5 inh
O=C(NCCN1C(=O)S/C(=C\c2cccs2)C1=O)[C@H](Cc1ccccc1)N1C(=O)c2ccccc2C1=O | – | – | – | – | – | – | · | · | ·
Cc1ccc(CN2CCC(c3cc(-c4ccc(Cl)cc4)n[nH]3)CC2)cc1 | – | 27.0 | – | – | – | 167.0 | – | – | –
CN1C(C(=O)NCc2cccc(C(F)(F)F)c2)CC2Cn3c(nc4ccccc43)C21 (stereo not given) | – | – | – | 51.0[inhibitor] | – | – | – | – | –
COCCN(CC(=O)NCc1ccc(F)cc1)C(=O)CCC(=O)Nc1nccs1 | – | – | – | – | – | – | · | · | ·
Cc1nc2c3ccccc3nc(SCC(=O)c3ccc(Cl)cc3)n2n1 | – | – | – | 129 | – | – | – | – | –
O=C(C1CCC(CNc2c(N3CCCCC3)c(=O)c2=O)CC1)N1CCCC1 (stereo not given) | – | – | – | – | – | – | · | · | ·
COc1ccc(-c2ccnc(SCC(=O)N3CCN(c4ccccc4)CC3)n2)cc1 | – | – | – | 137 | – | – | – | – | –
O=C(Nc1ccc(S(=O)(=O)NCc2ccccc2)cc1)c1ccccc1[N+](=O)[O-] | – | – | – | 158.0 | – | – | – | – | –
Cc1ccc(C(=O)CSc2ccc(-c3ccncc3)nn2)cc1 | – | – | – | – | – | – | · | · | ·
CCn1c(CNC(=O)c2cccs2)nnc1SCC(=O)Nc1ccc(Cl)cc1 | – | – | – | 128 | – | – | – | – | –
c1ccc(Nc2nc(Nc3ccccc3)nc(N3CCNCC3)n2)cc1 | – | – | – | – | – | 154.0 | – | – | –
O=S(=O)(NCC1CN(S(=O)(=O)c2c(F)cccc2F)C1)c1ccc2c(c1)OCCO2 | · | · | – | · | – | · | · | · | ·
O=C(CSCc1ccccc1Cl)NNC(=S)Nc1ccccc1 | – | – | – | – | – | – | · | · | ·
COCCCN1C(=O)C(=O)/C(=C(/O)c2ccccc2)C1c1ccc(N(C)C)cc1 (stereo not given) | – | 223 | – | – | – | 152 | – | – | –
Cc1ccc(-c2nc3n(n2)Cc2ccccc2-3)cc1 | – | – | – | – | – | – | · | · | ·
c1ccc(CNc2nc(N3CCN(Cc4ccccc4)CC3)nc3ccccc23)cc1 | – | – | – | – | – | 161 | – | – | –
N#C/C(=C\C1=C(N2CCOCC2)C(=C/c2cccc([N+](=O)[O-])c2)/CC1)C(=O)Nc1ccccc1F | · | – | – | 9.0[inhibitor] | – | · | – | – | –
COc1ccc(N2CCN(C(=O)Cn3cnc4c(cnn4-c4ccc(C)cc4)c3=O)CC2)cc1 | – | – | – | 129 | – | – | – | – | –
CC(=O)Nc1ccc2nc(-c3ccc(Br)o3)[nH]c2c1 | – | – | – | 66[inhibitor] | – | 63[inhibitor] | – | – | –
CNC(=S)N1CCN(C(=O)C2CCCO2)CC1 (stereo not given) | – | – | – | 67[inhibitor] | – | – | – | – | –
